High-throughput results deposited in PubChem BioAssay by Broad Institute.
The list is not random: actives were taken first. Their share in the collection is about 1.9%.
SR-BI HDL uptake: inhibitors of SR-BI mediated HDL lipid uptake, primary screen, ldlA[mSR-BI] cells, fluorescence, single point; inhibition, % at 12.5 µM; ldlA[mSR-BI] CHO cells, DiI-HDL uptake fluorescence, 3 h; 0.96% of 320,000 active; Scavenger receptor class B member 1 (Mus musculus), Q61009;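 active means mean replicate inhibition of at least 70% and a set share of replicates each scoring 70 or more; inconclusive means meets just one of the two criteria; inactive means fails both criteria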
Target sequence (Q61009 whole entry, looked up): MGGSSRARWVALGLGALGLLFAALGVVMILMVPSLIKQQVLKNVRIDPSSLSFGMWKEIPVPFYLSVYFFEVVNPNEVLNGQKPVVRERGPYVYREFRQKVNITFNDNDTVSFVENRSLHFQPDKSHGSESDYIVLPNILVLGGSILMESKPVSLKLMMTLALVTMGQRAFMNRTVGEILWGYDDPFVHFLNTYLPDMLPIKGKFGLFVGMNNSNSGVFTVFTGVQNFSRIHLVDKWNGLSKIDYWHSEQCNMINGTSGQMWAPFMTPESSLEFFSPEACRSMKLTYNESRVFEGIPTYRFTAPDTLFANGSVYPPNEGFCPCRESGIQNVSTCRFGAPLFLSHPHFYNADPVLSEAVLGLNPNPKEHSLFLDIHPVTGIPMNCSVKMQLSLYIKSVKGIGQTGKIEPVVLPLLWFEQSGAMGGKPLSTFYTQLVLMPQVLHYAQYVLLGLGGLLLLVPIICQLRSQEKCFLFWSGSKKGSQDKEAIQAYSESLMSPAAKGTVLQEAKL
SR-BI DiI-HDL act: activators of SR-BI mediated DiI-HDL uptake, primary screen, ldlA[mSR-BI] CHO cells, DiI fluorescence; 3 h; 100 = double the neutral-control signal; activation, % at 12.5 µM; 0.096% of 320,000 active; AID 504775, 2011;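 active means mean replicate activation of at least 60% and every replicate at or above 60%; inconclusive means mean or all-replicate condition met, but not both; inactive means mean below 60% and not all replicates reaching 60%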
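Assay system: LDL receptor-deficient CHO ldlA cells overexpressing murine SR-BI / Medium: BSA-supplemented, HEPES-buffered Ham's F12, pH 7.4 / Probe or stimulus: DiI-labelled HDL at 10 µg/mL final / Timing: compound with DiI-HDL co-incubation, 3 h at 37 °C / Technique: bottom-read cell fluorescence after medium removal, ex 550/em 595 nm / Measure: HDL uptake via cellular fluorescence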
PglD DTNB: C. jejuni PglD acetyltransferase inhibitors, primary screen, biochemical, DTNB colorimetric, single point; UDP-N-acetylbacillosamine N-acetyltransferase PglD (Campylobacter jejuni); purified PglD enzyme, DTNB colorimetric CoA detection; inhibition, % at 12.5 µM; 0.098% of 360,000 active; AID 602405, 2012; in the data active means inhibition above about 16%, passing the limit was not always enough; inconclusive means no clear call, values can overlap the other calls
HIV Env fusion: inhibitors of HIV-1 Env-driven cell-cell fusion, primary screen, HeLa-JRFL effector, CEM21 target cells, luciferase; 1.1% of 360,000 active; inhibition, % at 12.3 µM; AID 651610, 2012;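 active means mean replicate inhibition score of at least 50 and every replicate individually at or above 50; inconclusive means only one of the two criteria met; inactive means mean below 50 and not all replicates reaching 50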
Glyco luc inh: increase of ERlucT glycosylation luciferase signal, primary screen, N-linked glycosylation inhibitor project, D54 ERlucT cells, luminescence, set 2; AID 588692, 2011; 0.23% of 360,000 active; D54 ERlucT glycosylation luciferase reporter, 24 h; percent of 100 nM tunicamycin response; reporter increase, % at 12.5 µM;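 active means mean luciferase reporter signal, scaled so untreated is 0 and the glycosylation-blocking control 100, at or above a set limit in every replicate; inconclusive means mean reaches the limit but not every replicate does; inactive means mean below the limit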;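 further: luciferase carries N-glycosylation sites so blocking glycosylation raises the light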
Rtt109 Vps75: inhibitors of C. albicans Rtt109/Vps75 HAT, primary screen, biochemical, ThioGlo CoA-SH fluorescence, plate reader; Histone acetyltransferase RTT109 (Candida albicans (strain SC5314 / ATCC MYA-2876)), …; purified Rtt109/Vps75, 4 h; inhibition, % at 34.9 µM; 0.16% of 330,000 active; AID 540336, 2011;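 active means inhibition of at least 50% in every replicate; inconclusive means best replicate reaches 50% inhibition but some replicates fall short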
Hits are given with their value; . = inactive; ? = inconclusive; / = no result shown; [ ] = remark or other dose.

SMILES	SR-BI HDL uptake	SR-BI DiI-HDL act	PglD DTNB	HIV Env fusion	Glyco luc inh	Rtt109 Vps75
Cc1cccc(NC(=O)c2cc(S(=O)(=O)N3CCOCC3)cn2C)c1C	.	.	.	.	.	.
C[C@H](CO)N1C[C@H](C)[C@H](CN(C)C(=O)Cc2ccccc2)OCc2ccccc2-c2c(n(C)c3ccccc23)C1=O	/	/	.	58[16.7 µM]	/	/
CCOC(=O)c1c(C)n(OCc2ccccc2)c2ccc3c(no[n+]3[O-])c12	85.7	.	.	.	.	.
COc1cc(/C=N/NC(=O)c2cc(-c3cccn3C)n[nH]2)cc(OC)c1OC	.	.	.	.	67.7	.
NNC(=O)c1cc(-c2cccs2)nc2ccccc12	/	/	/	.	.	.
CN(C)CCCNC(=O)C[C@@H]1CC[C@@H](NS(=O)(=O)c2ccc(F)cc2)[C@@H](CO)O1	/	/	.	.	/	/
C[C@@H]1CN([C@@H](C)CO)S(=O)(=O)c2ccc(-c3ccccc3)cc2O[C@H]1CN(C)Cc1ccncc1	/	/	.	.	/	/
O=C1[C@H]2[C@@H](c3ccc(Cl)cc3)N3C(=O)N(c4cccc(Br)c4)C(=O)[C@@]3(Cc3ccc(Cl)cc3)[C@H]2C(=O)N1C1CCCCC1	.	.	.	82	.	.
COc1ccc(-c2cc3nc(NCc4ccc(N(C)C)cc4)n(C)c(=O)c3s2)cc1OC	/	/	.	.	.	/
O=C(Nc1ccc(NC(=O)N2CCN(c3ccccc3O)CC2)cc1)N1CCN(c2ccccc2O)CC1	74	.	.	.	.	.
Cc1ccc2nc(N(CCCN(C)C)C(=O)c3ccc(S(=O)(=O)N(C)C)cc3)sc2c1	.	.	/	.	.	.
O=C(CSC1CN(C(c2ccccc2)c2ccccc2)C1)N/N=C/c1ccc(Cl)cc1Cl	.	.	/	65.0	.	.
COc1cccc(/C=C2\SC(=S)N(C(C)C(=O)NC3C=CS(=O)(=O)C3)C2=O)c1 (centres undefined)	.	.	.	.	.	154
O=C(C[C@@H]1C=C[C@@H](NC(=O)C2CCC2)[C@H](CO)O1)NCc1ccncc1	/	/	.	.	/	/
COc1ccccc1-c1ccc([C@@H]2[C@@H](CO)N3CCCCN(C(=O)CN4CCOCC4)C[C@@H]23)cc1	/	/	.	/	/	/
C[C@@H]1CN([C@H](C)CO)S(=O)(=O)c2ccc(Br)cc2O[C@H]1CN(C)C(=O)C1CCC1	/	/	/	.	/	/
CN1CCN(C(=O)C[C@@H]2CC[C@@H]3[C@H](COc4ccc(NC(=O)C5CCCCC5)cc4C(=O)N3C)O2)CC1	/	/	.	.	/	/
COc1ccc(NC(=O)c2cc(-c3ccccn3)nc3ccccc23)c(OC)c1	.	.	.	.	.	.
CO[C@H]1CN(C)C(=O)c2ccc(NC(=O)Nc3ccccc3F)cc2OC[C@H](C)N(C)C[C@H]1C	/	/	.	/	/	/
CCCN(C)C[C@@H]1Oc2ncc(C#CC3(O)CCCC3)cc2C(=O)N([C@H](C)CO)C[C@@H]1C	/	/	.	.	/	/
NS(=O)(=O)c1ccc(N=Nc2c(-c3ccccc3)[nH]n(-c3nc(-c4ccccc4)cs3)c2=O)cc1	112	.	.	.	.	.
CN(C)c1ccc(C=c2c3cc(O)ccc3n3c2cc(-c2ccccc2)[n+]3C)cc1	.	.	/	64	.	.
N#CCCN(C(=O)CSc1nc2ccccc2c(=O)[nH]1)c1ccc(F)cc1	.	.	.	81.0	.	.
CCOc1cc(C=C(C#N)C#N)ccc1Oc1ccc([N+](=O)[O-])cn1	.	.	/	.	.	.
CO[C@@H]1CN(C)C(=O)c2cc(NC(=O)c3ccccc3)ccc2OC[C@H](C)N(CC2CC2)C[C@@H]1C	/	/	.	.	/	/
SMILES	SR-BI HDL uptake	SR-BI DiI-HDL act	PglD DTNB	HIV Env fusion	Glyco luc inh	Rtt109 Vps75
COc1ccc(-c2n(Cc3ccccc3)c3ccccc3[n+]2Cc2ccccc2)cc1	.	.	/	70	.	.
CC(O)CN=c1cc(-c2ccccc2)oc2ccc(Cl)cc12 (centres undefined)	.	.	.	/	29.0	.
CCN(CC)c1ncnc2ccc(Br)cc12	.	/	.	86.6	.	.
C[C@@H]1CN([C@H](C)CO)C(=O)c2cc(NS(=O)(=O)c3ccc(F)cc3)ccc2O[C@@H](C)CCCCO[C@@H]1CN(C)S(=O)(=O)c1ccccc1	/	/	.	.	/	/
CCC(=O)NCCc1nc(-c2ccccc2)no1	.	.	.	60	.	.
C[C@@H]1CN([C@H](C)CO)C(=O)c2cc(NC(=O)Nc3ccc4c(c3)OCO4)ccc2O[C@@H](C)CCCCO[C@H]1CN(C)Cc1ccc(C(F)(F)F)cc1	/	/	.	.	/	/
CC(C)C[C@@H](CN1CCCC1CN1C(=S)NC[C@@H]1Cc1ccc(O)cc1)N1C[C@H](Cc2ccc(O)cc2)N(CCc2ccccc2)C1=S (some centres undefined)	.	177	.	.	.	.
O=C(Nc1ccc2c(c1)[C@@H]1C[C@H](CC(=O)N3CCc4ccccc4C3)O[C@H](CO)[C@@H]1O2)C1CCC1	/	/	.	.	/	/
O=C(/C=C/c1ccc([N+](=O)[O-])s1)N1CCCCC1	.	.	/	.	39	/
O=C(NC[C@@H]1N[C@@H](CO)[C@H]1c1ccc(C2=CCCCC2)cc1)c1cccc(F)c1	/	/	.	/	/	/
CCC(=O)N1CCCCN2[C@H](CO)[C@@H](c3ccc(C#Cc4ccccc4)cc3)[C@H]2C1	/	/	.	/	/	/
COc1ccc(CCN(C)c2ncnc3sccc23)cc1OC	.	.	/	.	.	.
CCO[C@H]1OC(C(=O)N2CCOCC2)=C[C@@H](C2CCCCC2)[C@@H]1CCCO	/	/	.	.	/	/
COc1ccc(-c2cc(C3CC3)nc(SCC(=O)c3cccs3)c2C#N)cc1	.	.	.	/	.	.
Cc1nc(N2CCN(c3ccccc3)CC2)nc2c1C(=O)CC(c1ccccc1)C2 (centres undefined)	.	.	.	64	.	.
COc1ccc(/C=N/NC(=O)c2cc3c(OC)ccc(OC)c3[nH]2)cc1O	.	.	/	.	.	.
CC(=O)OC(COC1C[C@@H]2CC[C@@]1(C)C2(C)C)C[N+]1(C)CCCCC1 (some centres undefined)	.	.	/	.	.	.
